Results published in ChEMBL document CHEMBL1131138, “A novel class of orally active non-peptide bradykinin B2 receptor antagonists. 3. Discovering bioisosteres of the imidazo[1,2-a] pyridine moiety” (J Med Chem, 1998).

What follows are compounds tested against T1, B2 bradykinin receptor (Homo sapiens, UniProt P30411) (assay: Inhibition specific binding of [3H]BK (1.0 nM) to human Bradykinin receptor B2 which was expressed in CHO (Chinese hamster ovary) cells by 50%.). Details: not given.
T1 sequence (P30411 whole entry): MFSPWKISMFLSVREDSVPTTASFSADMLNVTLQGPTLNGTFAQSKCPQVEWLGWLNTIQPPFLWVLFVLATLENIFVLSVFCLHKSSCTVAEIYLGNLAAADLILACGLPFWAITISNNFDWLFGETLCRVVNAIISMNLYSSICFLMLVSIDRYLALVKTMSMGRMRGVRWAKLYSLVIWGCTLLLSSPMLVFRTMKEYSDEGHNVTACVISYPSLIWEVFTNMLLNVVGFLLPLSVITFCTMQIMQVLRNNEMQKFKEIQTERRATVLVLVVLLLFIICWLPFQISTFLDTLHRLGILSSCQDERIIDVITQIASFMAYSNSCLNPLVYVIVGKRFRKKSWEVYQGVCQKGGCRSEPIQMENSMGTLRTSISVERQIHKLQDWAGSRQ
Type: cell-based
Outline: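 CHO (dhfr−) cells stably expressing human B2 receptor, seeded at 3.0 × 10^4 cells/well and cultured 1 day. Whole cells incubated with 1.0 nM [3H]BK plus compound for 2 h at 4 °C in HEPES/N-methyl-D-glucamine buffer pH 7.2 with bacitracin, enalaprilat and BSA. Washed, solubilized in SDS/NaOH and counted. Nonspecific binding with 1 μM BK; DMSO below 3%; three experiments.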

Row | Compound | IC50 [nM]
1 | CNC(=O)c1ccc(/C=C/C(=O)NCC(=O)N(C)c2ccc(Cl)c(COc3cccc4ncc(C)nc34)c2Cl)cc1 | 5.2
2 | CC(=O)Nc1ccc(/C=C/C(=O)NCC(=O)N(C)c2ccc(Cl)c(COc3cccc4ncc(C)nc34)c2Cl)cc1 | 2.5
3 | CNC(=O)c1ccc(/C=C/C(=O)NCC(=O)N(C)c2ccc(Cl)c(COCc3cccc(C)n3)c2Cl)cc1 | > 10000
4 | CNC(=O)c1ccc(/C=C/C(=O)NCC(=O)N(C)c2ccc(C)c(COc3cccc4c3nc(OC)n4C)c2C)cc1 | 7.2
5 | CCc1nc2c(OCc3c(Cl)ccc(N(C)C(=O)CNC(=O)/C=C/c4ccc(C(=O)NC)cc4)c3Cl)cccc2n1C | 22
6 | CNC(=O)c1ccc(/C=C/C(=O)NCC(=O)N(C)c2ccc(Cl)c(COc3cccc4ccc(C)nc34)c2Cl)cc1 | 1.1
7 | CNC(=O)c1ccc(/C=C/C(=O)NCC(=O)N(C)c2ccc(Cl)c(COc3cccc4nc(C)cnc34)c2Cl)cc1 | 2900
8 | CNC(=O)c1ccc(/C=C/C(=O)NCC(=O)N(C)c2ccc(Cl)c(COc3cccc4oc(C)nc34)c2Cl)cc1 | 1100
9 | CNC(=O)c1ccc(/C=C/C(=O)NCC(=O)N(C)c2ccc(Cl)c(COc3cccc4c3nc(C)n4C)c2Cl)cc1 | 67
10 | CNC(=O)c1ccc(/C=C/C(=O)NCC(=O)N(C)c2ccc(Cl)c(COc3cccc4cnc(C)nc34)c2Cl)cc1 | 56
11 | CNC(=O)c1ccc(/C=C/C(=O)NCC(=O)N(C)c2ccc(Cl)c(COc3cccnc3-n3c(C)ccc3C)c2Cl)cc1 | 2000
12 | CNC(=O)c1ccc(/C=C/C(=O)NCC(=O)N(C)c2ccc(Cl)c(COc3cccc4c3nc(OC)n4C)c2Cl)cc1 | 2.2

Each compound was assayed against T1, B2 bradykinin receptor (assay: Concentration required to inhibit specific binding of [3H]BK (1.2 nM) to A-431 cells (human epidermoid carcinoma) which express Bradykinin receptor B2 by 50%.). Details: not given.
Type: cell-based

Row | Compound | IC50 [nM]
13 | CNC(=O)c1ccc(/C=C/C(=O)NCC(=O)N(C)c2ccc(Cl)c(COc3cccc4ncc(C)nc34)c2Cl)cc1 | 3.1
14 | CNC(=O)c1ccc(/C=C/C(=O)NCC(=O)N(C)c2ccc(Cl)c(COCc3cccc(C)n3)c2Cl)cc1 | > 10000
15 | CNC(=O)c1ccc(/C=C/C(=O)NCC(=O)N(C)c2ccc(Cl)c(COc3cccc4ccc(C)nc34)c2Cl)cc1 | 1.3
16 | CNC(=O)c1ccc(/C=C/C(=O)NCC(=O)N(C)c2ccc(Cl)c(COc3cccc4nc(C)cnc34)c2Cl)cc1 | 4300
17 | CNC(=O)c1ccc(/C=C/C(=O)NCC(=O)N(C)c2ccc(Cl)c(COc3cccc4oc(C)nc34)c2Cl)cc1 | 860
18 | CNC(=O)c1ccc(/C=C/C(=O)NCC(=O)N(C)c2ccc(Cl)c(COc3ccc4ccc(C)nc4c3)c2Cl)cc1 | > 10000
19 | CNC(=O)c1ccc(/C=C/C(=O)NCC(=O)N(C)c2ccc(Cl)c(COc3cccc4c3nc(C)n4C)c2Cl)cc1 | 43
20 | CNC(=O)c1ccc(/C=C/C(=O)NCC(=O)N(C)c2ccc(Cl)c(COc3cccc4cnc(C)nc34)c2Cl)cc1 | 59
21 | CNC(=O)c1ccc(/C=C/C(=O)NCC(=O)N(C)c2ccc(Cl)c(COc3cccnc3-n3c(C)ccc3C)c2Cl)cc1 | 3500
22 | CNC(=O)c1ccc(/C=C/C(=O)NCC(=O)N(C)c2ccc(Cl)c(COc3cccc4cnc(C)cc34)c2Cl)cc1 | > 10000

These compounds were tested against T2, B2 bradykinin receptor (Cavia porcellus, UniProt O70526) (assay: Concentration required to inhibit specific binding of [ 3H]BK (0.06 nM) to Bradykinin receptor B2 in guinea pig ileum membrane preparations by 50%.). Details: not given.
T2 sequence (O70526 whole entry): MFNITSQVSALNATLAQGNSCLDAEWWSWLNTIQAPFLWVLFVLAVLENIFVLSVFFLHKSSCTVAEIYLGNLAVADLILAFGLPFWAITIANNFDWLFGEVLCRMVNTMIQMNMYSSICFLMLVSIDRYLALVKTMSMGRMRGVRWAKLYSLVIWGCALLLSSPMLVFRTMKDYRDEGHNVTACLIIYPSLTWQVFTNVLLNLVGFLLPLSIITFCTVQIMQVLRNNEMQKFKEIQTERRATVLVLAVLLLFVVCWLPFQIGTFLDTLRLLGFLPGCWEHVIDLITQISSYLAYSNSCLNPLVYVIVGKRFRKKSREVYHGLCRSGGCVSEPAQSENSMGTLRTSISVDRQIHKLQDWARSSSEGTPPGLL
Type: cell membranes
Outline: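 Ileal membranes from male Hartley guinea pigs (0.2 mg protein/mL) in TES buffer pH 6.8 with phenanthroline, bacitracin, DTT, captopril and BSA. Incubated with 0.06 nM [3H]BK plus compound for 60 min at room temperature, then filtered through GF/B and counted by scintillation.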

Row | Compound | IC50 [nM]
23 | CNC(=O)c1ccc(/C=C/C(=O)NCC(=O)N(C)c2ccc(Cl)c(COc3cccc4ncc(C)nc34)c2Cl)cc1 | 1
24 | CC(=O)Nc1ccc(/C=C/C(=O)NCC(=O)N(C)c2ccc(Cl)c(COc3cccc4ncc(C)nc34)c2Cl)cc1 | 2.4
25 | CNC(=O)c1ccc(/C=C/C(=O)NCC(=O)N(C)c2ccc(Cl)c(COCc3cccc(C)n3)c2Cl)cc1 | > 10000
26 | CNC(=O)c1ccc(/C=C/C(=O)NCC(=O)N(C)c2ccc(C)c(COc3cccc4c3nc(OC)n4C)c2C)cc1 | 1.6
27 | CCc1nc2c(OCc3c(Cl)ccc(N(C)C(=O)CNC(=O)/C=C/c4ccc(C(=O)NC)cc4)c3Cl)cccc2n1C | 8.7
28 | CNC(=O)c1ccc(/C=C/C(=O)NCC(=O)N(C)c2ccc(Cl)c(COc3cccc4ccc(C)nc34)c2Cl)cc1 | 0.51
29 | CNC(=O)c1ccc(/C=C/C(=O)NCC(=O)N(C)c2ccc(Cl)c(COc3cccc4nc(C)cnc34)c2Cl)cc1 | 170
30 | CNC(=O)c1ccc(/C=C/C(=O)NCC(=O)N(C)c2ccc(Cl)c(COc3cccc4oc(C)nc34)c2Cl)cc1 | 380
31 | CNC(=O)c1ccc(/C=C/C(=O)NCC(=O)N(C)c2ccc(Cl)c(COc3ccc4ccc(C)nc4c3)c2Cl)cc1 | > 10000
32 | CNC(=O)c1ccc(/C=C/C(=O)NCC(=O)N(C)c2ccc(Cl)c(COc3cccc4c3nc(C)n4C)c2Cl)cc1 | 9.1
33 | CNC(=O)c1ccc(/C=C/C(=O)NCC(=O)N(C)c2ccc(Cl)c(COc3cccc4cnc(C)nc34)c2Cl)cc1 | 110
34 | CNC(=O)c1ccc(/C=C/C(=O)NCC(=O)N(C)c2ccc(Cl)c(COc3cccnc3-n3c(C)ccc3C)c2Cl)cc1 | 350
35 | CNC(=O)c1ccc(/C=C/C(=O)NCC(=O)N(C)c2ccc(Cl)c(COc3cccc4cnc(C)cc34)c2Cl)cc1 | > 10000
36 | CNC(=O)c1ccc(/C=C/C(=O)NCC(=O)N(C)c2ccc(Cl)c(COc3cccc4c3nc(OC)n4C)c2Cl)cc1 | 0.83

What follows are compounds tested on Cavia porcellus (assay: In vivo inhibition of Bradykinin induced Bronchoconstriction in anaesthetized guinea pig following 1 mg/kg p.o.). Details: route oral.
Type: functional
Outline: (§1)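 Male Hartley guinea pigs (470–750 g), fasted overnight, anesthetized with ip pentobarbital (30 mg/kg) and ventilated at 10 mL/kg, 60 breaths/min. Given alcuronium (0.5 mg/kg iv) and propranolol (10 mg/kg sc). BK 5 μg/kg iv, with bronchoconstriction read as peak pulmonary insufflation pressure (modified Konzett–Rössler).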

Row | Compound | inhibition in vivo at 1 mg/kg [%]
37 | CNC(=O)c1ccc(/C=C/C(=O)NCC(=O)N(C)c2ccc(Cl)c(COc3cccc4ccc(C)nc34)c2Cl)cc1 | 81.9

These compounds were tested on Cavia porcellus (assay: Inhibition of Bradykinin induced Bronchoconstriction in anaesthetized guinea pig at 0.32mg/kg, po). Details: not given.
Type: functional
Outline: as §1

Row | Compound | inhibition in vivo at 0.32 mg/kg [%]
38 | CNC(=O)c1ccc(/C=C/C(=O)NCC(=O)N(C)c2ccc(Cl)c(COc3cccc4ccc(C)nc34)c2Cl)cc1 | 67.4

These compounds were tested on Cavia porcellus (assay: Compound tested in vivo for inhibition of Bradykinin induced Bronchoconstriction in anaesthetized guinea pig at 1 mg/kg, po). Details: not given.
Type: functional
Outline: as §1

Row | Compound | inhibition in vivo at 1 mg/kg [%]
39 | CC(=O)Nc1ccc(/C=C/C(=O)NCC(=O)N(C)c2ccc(Cl)c(COc3cccc4ncc(C)nc34)c2Cl)cc1 | 28.6
40 | CNC(=O)c1ccc(/C=C/C(=O)NCC(=O)N(C)c2ccc(C)c(COc3cccc4c3nc(OC)n4C)c2C)cc1 | 59.7
41 | CCc1nc2c(OCc3c(Cl)ccc(N(C)C(=O)CNC(=O)/C=C/c4ccc(C(=O)NC)cc4)c3Cl)cccc2n1C | 31.7
42 | CNC(=O)c1ccc(/C=C/C(=O)NCC(=O)N(C)c2ccc(Cl)c(COc3cccc4c3nc(OC)n4C)c2Cl)cc1 | 21.7
